{"source": "ChEMBL document CHEMBL1157731", "about": "“Novel KCNQ2/Q3 agonists as potential therapeutics for epilepsy and neuropathic pain” (J Med Chem, 2010)", "key": {"Rattus norvegicus [1]": {"system": "Rattus norvegicus", "experiment": "Analgesic activity in po dosed Sprague-Dawley rat assessed as reduction of spinal nerve ligation-induced allodynia score", "format": "functional", "in_short": "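L5 spinal nerve tightly ligated distal to the DRG under halothane in male Sprague-Dawley rats, followed by 2-3 weeks of recovery. Von Frey withdrawal thresholds taken on a wire-mesh floor (top threshold 15 g), with baseline measured before dosing. Compound given po in 0.5% methylcellulose; testing at 1 and 2 h post-dose.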"}, "Rattus norvegicus [2]": {"system": "Rattus norvegicus", "experiment": "Antinociceptive activity in formalin-treated Sprague-Dawley rat model assessed as reduction in hind paw flinches at 10 mg/kg, po measured during 11 to 60 mins of phase 2 flinches", "format": "functional", "design": "scale not given: the % may be the effect or the level left", "in_short": "(§1)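 A small metal band was glued to the right hind paw of male Sprague-Dawley rats 1 h before testing. Compound given po in 0.5% methylcellulose 1 h before the test, then 50 μL of 2.5% formalin injected sc into the dorsal paw. Flinches counted electromagnetically for 60 min; phase II covers 11-60 min post-injection.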"}, "Mus musculus [3]": {"system": "Mus musculus", "experiment": "Anticonvulsant activity against maximal electroshock-induced seizures in CD1 mouse model at 20 mg/kg, po treated 30 mins before electroshock application", "format": "functional, organism-based", "design": "dose 20 mg/kg", "in_short": "(§2)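 Male CD-1 mice dosed po (10 mL/kg in 5% DMSO/95% of 0.5% HPMC/1% Tween 80) 30 min before corneal electroshock at 50 mA for 0.2 s, with 1% proparacaine in each eye. Latency to hindlimb extension recorded to 0.1 s. No extension within 6 s scored as protected (latency 6 s). Reported as protected/tested (8 per group), or EC50 derived from latency scores.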"}, "[4]": {"molecular_target": "Histamine H1 receptor (Homo sapiens) (UniProt P35367)", "sequence (P35367 whole entry)": "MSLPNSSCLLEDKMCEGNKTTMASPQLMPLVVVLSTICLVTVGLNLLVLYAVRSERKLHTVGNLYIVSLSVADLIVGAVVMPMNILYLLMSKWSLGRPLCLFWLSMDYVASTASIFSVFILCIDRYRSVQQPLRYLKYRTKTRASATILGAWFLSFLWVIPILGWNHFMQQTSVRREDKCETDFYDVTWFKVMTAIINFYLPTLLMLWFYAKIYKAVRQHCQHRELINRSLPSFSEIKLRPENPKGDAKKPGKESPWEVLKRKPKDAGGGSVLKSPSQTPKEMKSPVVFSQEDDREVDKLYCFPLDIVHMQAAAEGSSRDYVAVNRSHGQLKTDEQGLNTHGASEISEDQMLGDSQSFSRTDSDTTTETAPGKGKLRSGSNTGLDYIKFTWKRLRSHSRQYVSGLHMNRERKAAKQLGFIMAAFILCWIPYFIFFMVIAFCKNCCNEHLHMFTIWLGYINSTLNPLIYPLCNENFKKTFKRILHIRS", "experiment": "Displacement of radioligand from histamine H1 receptor at 10 uM"}, "[5]": {"molecular_target": "Cannabinoid receptor 2 (Homo sapiens) (UniProt P34972)", "sequence (P34972 whole entry)": "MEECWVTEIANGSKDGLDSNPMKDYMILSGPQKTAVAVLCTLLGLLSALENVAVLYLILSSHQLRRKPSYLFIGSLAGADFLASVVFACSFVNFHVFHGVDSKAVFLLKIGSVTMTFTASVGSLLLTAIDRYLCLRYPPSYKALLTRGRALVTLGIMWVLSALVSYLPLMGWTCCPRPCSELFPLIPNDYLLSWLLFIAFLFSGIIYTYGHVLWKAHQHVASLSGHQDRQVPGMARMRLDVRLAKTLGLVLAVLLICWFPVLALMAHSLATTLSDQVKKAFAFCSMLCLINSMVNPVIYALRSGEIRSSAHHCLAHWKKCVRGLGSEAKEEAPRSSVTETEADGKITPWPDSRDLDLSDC", "experiment": "Displacement of [3H]WIN-55212-2 from human recombinant CB2 receptor expressed in CHO cells at 10 uM", "format": "cell-based"}, "[6]": {"experiment": "Binding affinity to Calcium channel diltiazem site at 10 uM by displacement assay"}, "Rattus norvegicus [7]": {"system": "Rattus norvegicus", "experiment": "Analgesic activity in Sprague-Dawley rat assessed as reduction of spinal nerve ligation-induced allodynia score at 10 mg/kg, po", "format": "functional", "design": "scale not given: the % may be the effect or the level left", "in_short": "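Male Sprague-Dawley rats; L5 spinal nerve tightly ligated with 4.0 silk distal to the DRG under halothane, then 2-3 weeks recovery. Dosed po in 0.5% methylcellulose. Von Frey tactile withdrawal thresholds measured on a wire mesh floor, top threshold 15 g. Baseline taken just before dosing; testing at 1 and 2 h post-dose.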"}, "[8]": {"molecular_target": "Mu-type opioid receptor (Homo sapiens) (UniProt P35372)", "sequence (P35372 whole entry)": "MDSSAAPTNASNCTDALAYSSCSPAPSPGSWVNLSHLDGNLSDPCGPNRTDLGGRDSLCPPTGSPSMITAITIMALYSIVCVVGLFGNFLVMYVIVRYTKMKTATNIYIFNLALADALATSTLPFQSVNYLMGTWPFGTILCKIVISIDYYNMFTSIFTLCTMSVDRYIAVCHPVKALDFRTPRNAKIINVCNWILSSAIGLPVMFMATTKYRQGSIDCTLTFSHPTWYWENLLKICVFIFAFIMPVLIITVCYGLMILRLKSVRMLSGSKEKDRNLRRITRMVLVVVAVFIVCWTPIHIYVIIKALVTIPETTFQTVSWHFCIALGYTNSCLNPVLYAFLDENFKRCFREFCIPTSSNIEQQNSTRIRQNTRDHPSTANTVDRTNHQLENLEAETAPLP", "experiment": "Displacement of [3H]diprenorphine from human recombinant mu opioid receptor expressed in HEK293 cells at 10 uM", "format": "cell-based"}, "[9]": {"molecular_target": "Kappa-type opioid receptor (Rattus norvegicus) (UniProt P34975)", "sequence (P34975 whole entry)": "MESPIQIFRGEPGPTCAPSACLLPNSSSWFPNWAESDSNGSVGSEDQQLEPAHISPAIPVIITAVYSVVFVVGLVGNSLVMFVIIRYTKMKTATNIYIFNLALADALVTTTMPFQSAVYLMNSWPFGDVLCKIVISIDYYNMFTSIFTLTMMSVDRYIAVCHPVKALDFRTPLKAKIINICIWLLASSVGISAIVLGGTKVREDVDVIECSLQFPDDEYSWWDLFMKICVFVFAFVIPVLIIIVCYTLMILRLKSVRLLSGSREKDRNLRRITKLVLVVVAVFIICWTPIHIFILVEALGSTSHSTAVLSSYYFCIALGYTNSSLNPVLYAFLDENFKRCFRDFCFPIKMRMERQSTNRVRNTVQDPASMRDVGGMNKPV", "experiment": "Displacement of [3H]U69593 from rat recombinant kappa opioid receptor expressed in CHO cells at 30 uM", "format": "cell-based"}, "[10]": {"experiment": "Binding affinity to voltage-dependent N-type calcium channel at 10 uM by displacement assay"}, "[11]": {"experiment": "Binding affinity to sodium channel site 2 at 10 uM by displacement assay"}, "[12]": {"molecular_target": "Delta-type opioid receptor (Homo sapiens) (UniProt P41143)", "sequence (P41143 whole entry)": "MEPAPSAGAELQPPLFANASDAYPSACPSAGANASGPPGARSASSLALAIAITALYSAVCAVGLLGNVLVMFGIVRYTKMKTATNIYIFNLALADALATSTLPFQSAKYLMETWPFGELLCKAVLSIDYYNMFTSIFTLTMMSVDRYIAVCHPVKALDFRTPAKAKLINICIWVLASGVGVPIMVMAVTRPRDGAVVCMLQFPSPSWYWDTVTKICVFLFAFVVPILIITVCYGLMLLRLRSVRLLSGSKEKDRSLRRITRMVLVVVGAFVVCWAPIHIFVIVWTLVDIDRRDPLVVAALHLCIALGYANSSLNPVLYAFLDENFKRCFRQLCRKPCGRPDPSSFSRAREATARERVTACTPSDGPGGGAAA", "experiment": "Displacement of [3H]DADLE from human recombinant delta opioid receptor expressed in CHO cells at 10 uM", "format": "cell-based"}, "[13]": {"molecular_target": "Cannabinoid receptor 1 (Homo sapiens) (UniProt P21554)", "sequence (P21554 whole entry)": "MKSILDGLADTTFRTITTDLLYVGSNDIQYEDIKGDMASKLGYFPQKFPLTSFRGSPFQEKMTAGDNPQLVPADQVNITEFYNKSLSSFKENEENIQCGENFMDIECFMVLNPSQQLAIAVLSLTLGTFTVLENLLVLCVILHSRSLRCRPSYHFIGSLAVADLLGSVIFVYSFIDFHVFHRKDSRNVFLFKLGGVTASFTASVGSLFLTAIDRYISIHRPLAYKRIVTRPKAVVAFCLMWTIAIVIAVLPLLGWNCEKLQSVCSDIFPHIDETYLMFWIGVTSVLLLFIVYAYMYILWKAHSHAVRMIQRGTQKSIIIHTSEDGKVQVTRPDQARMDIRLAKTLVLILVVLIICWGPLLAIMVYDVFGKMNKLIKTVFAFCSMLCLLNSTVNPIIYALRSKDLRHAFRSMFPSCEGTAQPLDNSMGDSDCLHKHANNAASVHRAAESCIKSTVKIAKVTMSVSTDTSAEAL", "experiment": "Displacement of [3H]CP-55940 from human recombinant CB1 receptor expressed in CHO cells at 10 uM", "format": "cell-based"}, "[14]": {"molecular_target": "T1, Cholecystokinin receptor type A (Homo sapiens) (UniProt P32238)", "T1 sequence (whole entry)": "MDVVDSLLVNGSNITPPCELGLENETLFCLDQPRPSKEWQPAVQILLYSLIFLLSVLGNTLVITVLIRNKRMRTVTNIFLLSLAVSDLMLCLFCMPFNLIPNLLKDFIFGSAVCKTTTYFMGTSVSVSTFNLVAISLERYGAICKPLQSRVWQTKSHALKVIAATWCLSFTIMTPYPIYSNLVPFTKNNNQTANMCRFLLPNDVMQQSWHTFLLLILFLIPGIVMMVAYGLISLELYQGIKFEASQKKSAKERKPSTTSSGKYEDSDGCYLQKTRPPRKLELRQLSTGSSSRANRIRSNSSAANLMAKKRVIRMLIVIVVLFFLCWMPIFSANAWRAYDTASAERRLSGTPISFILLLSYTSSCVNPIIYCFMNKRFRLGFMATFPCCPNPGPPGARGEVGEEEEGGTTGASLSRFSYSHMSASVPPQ", "experiment": "Displacement of radioligand from cholecystokinin A receptor at 10 uM"}, "[15]": {"molecular_target": "Kappa-type opioid receptor (Rattus norvegicus) (UniProt P34975)", "experiment": "Displacement of [3H]U69593 from rat recombinant kappa opioid receptor expressed in CHO cells at 10 uM", "format": "cell-based"}, "[16]": {"experiment": "Binding affinity to Calcium channel DHP site at 10 uM by displacement assay"}, "Rattus norvegicus [17]": {"system": "Rattus norvegicus", "experiment": "Antinociceptive activity in formalin-treated Sprague-Dawley rat model assessed as reduction in hind paw flinches at 34 mg/kg, po measured during 11 to 60 mins of phase 2 flinches", "format": "functional", "design": "scale not given: the % may be the effect or the level left", "in_short": "as §1"}, "Mus musculus [18]": {"system": "Mus musculus", "experiment": "Anticonvulsant activity against maximal electroshock-induced seizures in CD1 mouse model at 10 mg/kg, po treated 30 mins before electroshock application", "format": "functional, organism-based", "design": "dose 10 mg/kg", "in_short": "as §2"}, "Rattus norvegicus [19]": {"system": "Rattus norvegicus", "experiment": "Antinociceptive activity in formalin-treated Sprague-Dawley rat model assessed as reduction in hind paw flinches at 17 mg/kg, po measured during 11 to 60 mins of phase 2 flinches", "format": "functional", "design": "scale not given: the % may be the effect or the level left", "in_short": "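Male Sprague-Dawley rats dosed po in 0.5% methylcellulose 1 h before assay. A 0.5 g metal band was glued to the right hind paw 1 h beforehand. 2.5% formalin (50 μL) was injected sc into the dorsal right hind paw. An electromagnetic detector counted flinches for 60 min; phase II is 11-60 min post-injection.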"}}, "note": "Activity calls are given as the source filed them.", "data": [{"molecule": "CC(C)OC(=O)N/N=c1\\sc2cc(OC(F)(F)F)ccc2n1C", "values": [{"measurement": "ED50", "setting": "Rattus norvegicus [1]", "value": 16.2, "unit": "mg/kg"}, {"measurement": "Activity", "setting": "Rattus norvegicus [2]", "value": 47, "unit": "%"}, {"measurement": "Activity", "setting": "Mus musculus [3]", "value": "Active"}, {"measurement": "Activity", "setting": "[4]", "value": 0, "unit": "%"}, {"measurement": "Activity", "setting": "[5]", "value": 0, "unit": "%"}, {"measurement": "Activity", "setting": "[6]", "value": 0, "unit": "%"}, {"measurement": "Activity", "setting": "Rattus norvegicus [7]", "value": 100, "unit": "%"}, {"measurement": "Activity", "setting": "[8]", "value": 0, "unit": "%"}, {"measurement": "Activity", "setting": "[9]", "value": 0, "unit": "%"}, {"measurement": "Activity", "setting": "[10]", "value": 0, "unit": "%"}, {"measurement": "Activity", "setting": "[11]", "value": 35, "unit": "%"}, {"measurement": "Activity", "setting": "[12]", "value": 10, "unit": "%"}, {"measurement": "Activity", "setting": "[13]", "value": 19, "unit": "%"}, {"measurement": "Activity", "setting": "[14]", "value": 11, "unit": "%"}, {"measurement": "Activity", "setting": "[15]", "value": 15, "unit": "%"}, {"measurement": "Activity", "setting": "[16]", "value": 0, "unit": "%"}]}, {"molecule": "Cn1/c(=N/NC(=O)CC2CCCC2)sc2cc(OC(F)(F)F)ccc21", "values": [{"measurement": "Activity", "setting": "Rattus norvegicus [17]", "value": 28, "unit": "%"}, {"measurement": "Activity", "setting": "Mus musculus [3]", "value": "Active"}, {"measurement": "Activity", "setting": "[4]", "value": 0, "unit": "%"}, {"measurement": "Activity", "setting": "[14]", "value": 53, "unit": "%"}]}, {"molecule": "Cn1/c(=N/NC(=O)CC(C)(C)C)sc2cc(OC(F)(F)F)ccc21", "values": [{"measurement": "Activity", "setting": "Mus musculus [18]", "value": "Active"}, {"measurement": "ED50", "setting": "Rattus norvegicus [1]", "value": 20, "unit": "mg/kg"}, {"measurement": "Activity", "setting": "[4]", "value": 22, "unit": "%"}, {"measurement": "Activity", "setting": "[14]", "value": 0, "unit": "%"}, {"measurement": "Activity", "setting": "Rattus norvegicus [19]", "value": 55, "unit": "%"}]}]}
